Source: article PMC3952852 (Molecular Biology of the Cell, 2014)
One block for each compound: values may come before it.

Columns and labels:
LIMK1 [1] = molecular target: T1, LIMK1 (Homo sapiens, UniProt P53667); experiment: in vitro kinase assay, LIMK1; assay type: biochemical; conditions: cofilin substrate; for effect on the kinase activity of LIMK1: concentrations of 1–30 μM
PAK3 = PAK3 (Homo sapiens, UniProt O75914); experiment: in vitro kinase assay, PAK3; assay type: biochemical
JCaM1.6 cells = experiment: CXCL12-induced chemotaxis, Transwell, JCaM1.6 cells; assay type: cell-based; conditions: Lck-deficient JCaM1.6, pretreated 30 min, 5 nM CXCL12, 3 h
Summary of the method: (§1)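 Cells at 2×10^6 cells/ml in RPMI1640 with 0.5% BSA were pretreated 30 min at room temperature with test compound or vehicle (final 0.3% DMSO). 2×10^5 cells went into the upper well (5-µm pore Transwell). The lower well held RPMI, 0.5% BSA, 5 nM CXCL12 and compound or vehicle. After 3 h at 37°C, migrated cells in the lower well were counted. Mean ± SD of four independent experiments; one-way ANOVA with Dunnett's test.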

MDA-MB-231 cells = experiment: serum-induced Matrigel invasion assay, MDA-MB-231 cells; assay type: cell-based, human; conditions: MDA-MB-231, Matrigel, 15 h
Summary of the method: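 MDA-MB-231 cells (2×10^5 cells/ml) were serum-starved 3 h and resuspended in serum-free DMEM. They were pretreated 30 min at room temperature with test compound or vehicle (final 0.3% DMSO). Transwell inserts (8-µm pore) were coated with 50 µg Matrigel for 1 h at 37°C and washed three times with DMEM. 2×10^4 cells were loaded, with serum in the lower chamber. After 15 h, invaded cells on the lower membrane face were counted. Mean ± SD of six independent experiments; Dunnett's test.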

PKCα = PKCα (Homo sapiens, UniProt P17252); experiment: in vitro kinase assay, PKCα; assay type: biochemical
Jurkat cells [2] = experiment: CXCL12-induced chemotaxis, Transwell, Jurkat cells; assay type: cell-based; conditions: pretreated 30 min, 5 nM CXCL12, 3 h
Summary of the method: as §1

P-MAPK in Jurkat cells = experiment: CXCL12-induced MAPK phosphorylation in Jurkat cells; assay type: cell-based; conditions: 5 nM CXCL12 for 5 min
Summary of the method: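 Jurkat cells grown in RPMI with 10% FCS were stimulated with 5 nM CXCL12 for 5 min, with or without test compound. Cells were lysed in HEPES pH 7.4 lysis/kinase buffer containing NP-40, NaF, Na3VO4 and protease inhibitors. Lysates were immunoblotted for P-MAPK and total MAPK, alongside P-cofilin and cofilin.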

CaMKIα = CaMKIα (Homo sapiens, UniProt Q14012); experiment: in vitro kinase assay, CaMKIα; assay type: biochemical
Sequence of CaMKIα (Q14012 1-293, species assumed): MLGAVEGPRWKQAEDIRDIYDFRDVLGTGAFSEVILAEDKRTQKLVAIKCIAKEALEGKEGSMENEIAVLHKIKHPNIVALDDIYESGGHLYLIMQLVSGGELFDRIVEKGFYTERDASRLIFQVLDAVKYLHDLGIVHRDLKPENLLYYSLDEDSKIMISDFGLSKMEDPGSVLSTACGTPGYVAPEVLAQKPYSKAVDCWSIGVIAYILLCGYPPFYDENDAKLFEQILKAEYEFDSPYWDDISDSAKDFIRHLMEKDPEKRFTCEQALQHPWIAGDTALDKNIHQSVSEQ

[3] = test system: epidermal Langerhans cells; experiment: hapten; assay type: in vivo, mouse; conditions: 20 μM topical
Summary of the method: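 BALB/c mice (8–10 wk): each ear painted with 20 µl of 20 µM test compound in 2% DMSO in 1:4 acetone/olive oil, or vehicle. 30 min later, 20 µl 3% TNCB or vehicle applied, ± 20 µM compound; repainted at 12 h; ears taken 24 h post-TNCB. NH4SCN-separated, acetone-fixed epidermal sheets stained with FITC anti-I-Ad; confocal imaging, 15 areas/ear; five experiments, mean ± SD, ANOVA/Dunnett.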

LIMK1 [4] = molecular target: T1, LIMK1; assay type: biochemical; conditions: range of inhibitor concentrations
Src = Src (Homo sapiens, UniProt P12931); experiment: in vitro kinase assay, active Src; assay type: biochemical
Sequence of Src (P12931 270-523 limits assumed): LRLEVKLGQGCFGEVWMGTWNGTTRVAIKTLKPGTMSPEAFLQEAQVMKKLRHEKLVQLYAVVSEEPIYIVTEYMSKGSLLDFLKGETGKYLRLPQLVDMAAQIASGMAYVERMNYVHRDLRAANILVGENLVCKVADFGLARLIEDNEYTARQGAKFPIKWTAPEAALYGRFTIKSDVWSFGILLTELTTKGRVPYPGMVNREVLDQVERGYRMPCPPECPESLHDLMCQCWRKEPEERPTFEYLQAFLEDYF

Jurkat cells [5] = experiment: CXCL12-induced lamellipodium formation in Jurkat cells; assay type: cell-based; conditions: Dam 30 min, then 5 nM CXCL12 for 20 min
Summary of the method: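 Jurkat cells were given 5 µM test compound or vehicle for 30 min, then 5 nM CXCL12 for 20 min. They were fixed and stained with rhodamine–phalloidin for F-actin, then scored into three classes: large lamellipodia, small lamellipodia, or round without lamellipodium. 200–300 cells were counted per experiment. Class percentages are mean ± SD of three independent experiments.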

[6] = test system: P-cofilin in Jurkat cells; experiment: CXCL12-induced cofilin phosphorylation in Jurkat cells; assay type: cell-based; conditions: 5 nM CXCL12 for 5 min
Summary of the method: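 Jurkat cells (RPMI, 10% FCS) were stimulated with 5 nM CXCL12 for 5 min. Lysates in HEPES pH 7.4 lysis/kinase buffer were immunoblotted for P-cofilin, cofilin, P-MAPK and MAPK. P-cofilin was expressed relative to control cells, set at 1.0.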

ROCK = ROCK (Homo sapiens, UniProt Q13464); experiment: in vitro kinase assay, ROCK; assay type: biochemical
Sequence of ROCK (Q13464 1-727): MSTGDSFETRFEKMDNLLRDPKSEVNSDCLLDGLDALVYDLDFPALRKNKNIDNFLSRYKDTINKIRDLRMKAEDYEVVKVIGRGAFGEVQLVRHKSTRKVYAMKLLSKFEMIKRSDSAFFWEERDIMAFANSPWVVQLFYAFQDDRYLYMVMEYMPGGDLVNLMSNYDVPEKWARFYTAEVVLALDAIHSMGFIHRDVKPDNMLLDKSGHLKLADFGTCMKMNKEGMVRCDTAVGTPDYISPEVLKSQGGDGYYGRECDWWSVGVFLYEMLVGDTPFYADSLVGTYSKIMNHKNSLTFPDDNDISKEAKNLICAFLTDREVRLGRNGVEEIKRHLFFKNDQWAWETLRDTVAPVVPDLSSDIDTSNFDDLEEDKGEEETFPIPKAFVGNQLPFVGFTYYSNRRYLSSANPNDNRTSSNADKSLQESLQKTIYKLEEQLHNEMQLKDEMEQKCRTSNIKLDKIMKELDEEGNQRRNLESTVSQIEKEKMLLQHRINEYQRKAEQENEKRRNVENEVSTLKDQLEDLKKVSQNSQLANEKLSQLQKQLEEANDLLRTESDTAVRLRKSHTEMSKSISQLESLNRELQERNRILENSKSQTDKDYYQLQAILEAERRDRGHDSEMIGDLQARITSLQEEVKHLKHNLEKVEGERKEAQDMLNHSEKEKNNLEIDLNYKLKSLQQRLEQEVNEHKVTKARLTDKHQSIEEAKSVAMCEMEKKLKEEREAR

[7] = test system: P-cofilin in N1E-115 cells; experiment: cofilin phosphorylation immunoblot in LIMK1-CFP-overexpressing N1E-115 cells; assay type: cell-based; conditions: 30 min
[8] = test system: P-cofilin in Vero 2-2 cells; experiment: 2D gel analysis of 32P-labeled phospho-proteins in whole cell lysates; assay type: cell-based; conditions: 10 μM, 5 h
Lck = conditions: read-out: IC50 for Lck; ref Jayasuriya et al., 1992; cited from earlier work

T1 sequence (P53667 whole entry): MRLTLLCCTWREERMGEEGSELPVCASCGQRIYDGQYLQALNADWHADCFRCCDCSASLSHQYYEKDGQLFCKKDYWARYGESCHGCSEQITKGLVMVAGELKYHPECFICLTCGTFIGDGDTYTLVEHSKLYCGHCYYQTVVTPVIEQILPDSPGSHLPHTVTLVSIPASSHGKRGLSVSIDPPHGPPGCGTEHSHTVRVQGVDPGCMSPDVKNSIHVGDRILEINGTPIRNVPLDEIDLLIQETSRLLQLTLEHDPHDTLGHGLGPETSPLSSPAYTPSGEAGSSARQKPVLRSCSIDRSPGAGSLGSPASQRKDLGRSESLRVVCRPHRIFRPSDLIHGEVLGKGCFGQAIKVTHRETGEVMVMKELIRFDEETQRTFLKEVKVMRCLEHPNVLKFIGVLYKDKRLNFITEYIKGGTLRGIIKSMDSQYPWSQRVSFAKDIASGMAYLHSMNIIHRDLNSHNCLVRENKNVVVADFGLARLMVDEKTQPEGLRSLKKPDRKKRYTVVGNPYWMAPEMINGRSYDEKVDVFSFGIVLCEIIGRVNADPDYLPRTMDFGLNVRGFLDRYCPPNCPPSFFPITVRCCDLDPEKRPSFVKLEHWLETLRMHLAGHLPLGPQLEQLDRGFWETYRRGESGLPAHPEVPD
Sequence of PAK3 (O75914 177-559, species assumed): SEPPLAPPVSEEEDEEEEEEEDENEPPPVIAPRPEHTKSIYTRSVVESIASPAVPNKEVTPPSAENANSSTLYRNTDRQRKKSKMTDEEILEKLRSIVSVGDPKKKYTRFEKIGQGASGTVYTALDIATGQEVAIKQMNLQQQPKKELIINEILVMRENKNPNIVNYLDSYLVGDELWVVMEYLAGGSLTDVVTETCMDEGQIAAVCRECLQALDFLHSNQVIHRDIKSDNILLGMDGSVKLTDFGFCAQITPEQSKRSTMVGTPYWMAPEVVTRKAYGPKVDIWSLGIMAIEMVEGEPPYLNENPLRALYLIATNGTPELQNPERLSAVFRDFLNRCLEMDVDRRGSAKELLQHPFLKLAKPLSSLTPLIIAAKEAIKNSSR

effect of hydroxylamine alone on LIMK1 activity (LIMK1 [1]; LIMK1-CFP): no effect
Structure (SMILES): NO [Hydroxylamine, hydroxylamine]

Structure (SMILES): O=C1c2c(O)ccc(O)c2C(=O)c2c(NCCNCCO)ccc(NCCNCCO)c21 [mitoxantrone]
effect on the kinase activity of LIMK1 (LIMK1 [1]): no appreciable effect

IC50 (PAK3): > 20 µM
IC50 (PKCα): > 20 µM
IC50 (CaMKIα): > 20 µM
concentration range inhibiting the kinase activity of LIMK1 in detailed in vitro BiFC assays (LIMK1 [4]): 5 to 10 µM
IC50 (Src): > 20 µM
IC50 (ROCK): > 20 µM
Structure (SMILES): COc1c(C=O)c(O)cc2c1C(=O)c1ccccc1C2=O [Dam, 3-hydroxy-1-methoxy-9,10-dioxoanthraquinone-2-carbaldehyde]
concentration range inhibiting CXCL12-induced chemotaxis (JCaM1.6 cells): 3 to 10 µM
concentration range significantly suppressing serum-induced invasion (MDA-MB-231 cells): 3 to 10 µM
concentration range inhibiting CXCL12-induced chemotaxis (Jurkat cells [2]): 3 to 10 µM
effect on increase in P-MAPK after CXCL12 stimulation (P-MAPK in Jurkat cells): unaffected
effect on hapten-induced Langerhans cell size changes ([3]; TNCB): no apparent effect
effect on Langerhans cell density of control ears ([3]; no TNCB): no effect
effect on lamellipodium formation after CXCL12 stimulation (Jurkat cells [5]): fewer cells with large lamellipodial protrusions and more cells with small or no lamellipodial protrusions
concentration range suppressing CXCL12-induced increase of P-cofilin [6]: 3 to 10 µM
concentration range significantly decreasing P-cofilin level [7]: 5 to 10 µM
amount of P-cofilin in treated cells compared with untreated cells [8]: decreased

effect on the kinase activity of LIMK1 (LIMK1 [1]): no appreciable effect
Structure (SMILES): Cc1cc(O)c2c(c1)C(=O)c1cc(O)cc(O)c1C2=O [emodin]
IC50 (Lck): 18.5 µM
